The source made the active and inactive calls. No cut-off for these calls is given here.
Legend:
[1] = target: Epidermal growth factor receptor (Homo sapiens, UniProt P00533); assay: Inhibition of EGFR (unknown origin) by ELISA method
NCI-H1975 [2] = assay: Antiproliferative activity against human NCI-H1975 cells assessed as growth inhibition; format: functional
Summary of the method: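 NCI-H1975 cells were grown in RPMI with 1 mM sodium pyruvate, 10% FBS and 1% penicillin-streptomycin, under humidified 5% CO₂ at 37 °C. Growth inhibition was read as GI₅₀.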

NCI-H1975 [3] = assay: Antitumor activity against human NCI-H1975 cells xenografted in BALB/c mouse assessed as tumor growth inhibition at 30 mg/kg po, qd for 21 days relative to control; format: functional, organism-based
Summary of the method: (§1)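 Athymic mice received 2 × 10⁶ tumour cells subcutaneously in the right flank. At 100–300 mm³ they were randomised to control and treatment groups (n = 6); controls received vehicle alone. Tumour volume = length × width²/2 and RTV = Vt/V0.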

A-431 = assay: Antitumor activity against human A431 cells xenografted in BALB/c mouse assessed as tumor growth inhibition at 5 mg/kg po, qd for 18 days; format: functional, organism-based; summary of the method: as §1
HCC827 = assay: Antitumor activity against human HCC827 cells xenografted in BALB/c mouse assessed as tumor growth inhibition at 5 mg/kg po, qd for 12 days; format: functional, organism-based; summary of the method: as §1
[4] = Bioavailability in Sprague-Dawley rat at 1 mg/kg, iv incubated for 24 hrs by LC/MS/MS method; format: ADME, organism-based; settings: in vivo
Summary of the method: (§2)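 Male Sprague-Dawley rats (n = 3) dosed once at 1 mg/kg iv via tail vein, or once at 5 mg/kg by oral gavage, using the same formulation. Serial blood samples were taken over 24 h. Plasma levels were measured by LC/MS/MS (C18 column, 10 mM ammonium formate-0.1% formic acid water/methanol 10/90, ESI positive). Parameters were derived by noncompartmental analysis.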

[5] = Elimination half-life in Sprague-Dawley rat at 1 mg/kg, iv incubated for 24 hrs by LC/MS/MS method; format: ADME, organism-based; settings: in vivo, read-out: beta t1/2 (converted); summary of the method: as §2
[6] = AUC (0 to 24 hrs) in Sprague-Dawley rat at 1 mg/kg, iv by LC/MS/MS method; format: ADME, organism-based; parameters: time < 24 hr, dose 1 mg/kg, route intravenous; settings: in vivo; summary of the method: as §2
[7] = Clearance in Sprague-Dawley rat at 1 mg/kg, iv incubated for 24 hrs by LC/MS/MS method; format: ADME, organism-based; settings: in vivo; summary of the method: as §2
[8] = Mean residence time in Sprague-Dawley rat at 1 mg/kg, iv incubated for 24 hrs by LC/MS/MS method; format: ADME, organism-based; settings: in vivo; summary of the method: as §2
NCI-H1975 [9] = assay: Antitumor activity against human NCI-H1975 cells xenografted in BALB/c mouse assessed as tumor growth inhibition at 50 mg/kg po, qd for 21 days; format: functional, organism-based; summary of the method: as §1
[10] = AUC (0 to infinity) in Sprague-Dawley rat at 1 mg/kg, iv by LC/MS/MS method; format: ADME, organism-based; parameters: dose 1 mg/kg, time infinity, route intravenous; settings: in vivo; summary of the method: as §2
[11] = Apparent volume of distribution in Sprague-Dawley rat at 1 mg/kg, iv incubated for 24 hrs by LC/MS/MS method; format: ADME, organism-based; settings: in vivo, read-out: Vd(app); summary of the method: as §2

Sequence of Epidermal growth factor receptor (P00533 whole entry): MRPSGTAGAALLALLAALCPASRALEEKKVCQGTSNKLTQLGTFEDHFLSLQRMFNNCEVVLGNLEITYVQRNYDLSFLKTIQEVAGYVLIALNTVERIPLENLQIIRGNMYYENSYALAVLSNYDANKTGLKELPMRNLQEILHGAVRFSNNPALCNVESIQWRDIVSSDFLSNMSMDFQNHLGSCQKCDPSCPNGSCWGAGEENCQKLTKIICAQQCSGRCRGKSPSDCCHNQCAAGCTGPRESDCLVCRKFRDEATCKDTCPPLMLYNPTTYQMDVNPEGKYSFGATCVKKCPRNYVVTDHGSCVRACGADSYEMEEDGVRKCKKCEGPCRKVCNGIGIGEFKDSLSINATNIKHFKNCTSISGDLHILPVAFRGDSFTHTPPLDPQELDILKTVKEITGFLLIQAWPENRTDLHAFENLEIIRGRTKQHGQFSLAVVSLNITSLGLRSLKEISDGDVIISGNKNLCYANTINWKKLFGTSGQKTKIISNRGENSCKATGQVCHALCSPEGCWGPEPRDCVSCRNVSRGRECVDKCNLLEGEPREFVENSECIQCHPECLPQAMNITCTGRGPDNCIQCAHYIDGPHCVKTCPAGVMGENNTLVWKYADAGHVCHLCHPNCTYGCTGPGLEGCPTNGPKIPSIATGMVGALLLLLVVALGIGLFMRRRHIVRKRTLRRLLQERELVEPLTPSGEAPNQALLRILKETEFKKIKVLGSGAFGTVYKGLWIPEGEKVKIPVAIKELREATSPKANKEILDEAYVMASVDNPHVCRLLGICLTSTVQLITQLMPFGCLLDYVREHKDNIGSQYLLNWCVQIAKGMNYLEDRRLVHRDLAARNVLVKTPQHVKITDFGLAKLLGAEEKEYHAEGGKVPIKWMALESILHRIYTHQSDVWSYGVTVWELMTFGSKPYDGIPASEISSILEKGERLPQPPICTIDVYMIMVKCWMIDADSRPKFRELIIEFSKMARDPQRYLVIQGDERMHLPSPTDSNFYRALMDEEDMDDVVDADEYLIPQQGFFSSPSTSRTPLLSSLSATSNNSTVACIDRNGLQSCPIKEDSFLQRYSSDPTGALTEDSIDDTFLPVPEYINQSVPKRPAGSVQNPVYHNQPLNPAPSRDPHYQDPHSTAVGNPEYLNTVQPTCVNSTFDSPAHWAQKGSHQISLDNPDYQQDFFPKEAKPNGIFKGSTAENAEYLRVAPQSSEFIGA

C=CC(=O)Nc1cc2c(Nc3ccc(NC(=O)C=C)c(C(F)(F)F)c3)ncnc2cc1OCCOC
IC50 [1]: 115 nM

COCCOc1cc2ncnc(Nc3ccc(F)c(C#N)c3)c2cc1NC(=O)/C=C/CN(C)C
IC50 [1]: > 1000 nM

O=C(/C=C/CN(C1CC1)C1CC1)Nc1cc2c(Nc3ccc(F)c(Cl)c3)ncnc2cc1O[C@H]1CCOC1
IC50 [1]: > 1000 nM

CN(C)C/C=C/C(=O)Nc1cc2c(Nc3ccc(OCc4cccc(F)c4)cc3)ncnc2cc1O[C@H]1CCOC1
IC50 [1]: 134 nM

C=CC(=O)Nc1cc2c(Nc3ccc(OCc4ccccn4)cc3)ncnc2cc1O[C@H]1CCOC1
IC50 [1]: 100 nM

C=CC(=O)Nc1cc2c(Nc3ccc(F)c(C#N)c3)ncnc2cc1O[C@H]1CCOC1
IC50 [1]: 167 nM

C#Cc1cccc(Nc2ncnc3cc(OC4CCOCC4)c(NC(=O)/C=C/CN(C)C)cc23)c1
IC50 [1]: 6 nM

COCCOc1cc2ncnc(Nc3ccc(OCc4cccc(F)c4)cc3)c2cc1NC(=O)/C=C/CN(C)C
IC50 [1]: 91 nM

C=CC(=O)Nc1cc2c(Nc3ccc(F)c(Cl)c3)ncnc2cc1O[C@H]1CCOC1
IC50 [1]: 5.8 nM

COc1cc2ncnc(Nc3ccc(F)c(Cl)c3)c2cc1NC(=O)/C=C/CN(C1CC1)C1CC1
IC50 [1]: > 1000 nM

C=CC(=O)Nc1cc2c(Nc3ccc(Cl)c(C(F)(F)F)c3)ncnc2cc1O[C@H]1CCOC1
IC50 [1]: 105 nM

O=C(/C=C/CN1CC[S+]([O-])CC1)Nc1cc2c(Nc3ccc(F)c(Cl)c3)ncnc2cc1O[C@H]1CCOC1
IC50 [1]: 109 nM

C=CC(=O)Nc1cc2c(Nc3ccc(Cl)c(C(F)(F)F)c3)ncnc2cc1OCCOC
IC50 [1]: > 1000 nM

COCCOc1cc2ncnc(Nc3ccc(OCc4cccc(F)c4)c(Cl)c3)c2cc1NC(=O)/C=C/CN(C)C
IC50 [1]: > 1000 nM

COCCOc1cc2ncnc(Nc3ccc(F)c(Cl)c3)c2cc1NC(=O)/C=C/CN(C)C1CC1
GI50 (NCI-H1975 [2]): 87.1 nM | IC50 [1]: 8.9 nM

COCCOc1cc2ncnc(Nc3ccc(F)c(Cl)c3)c2cc1NC(=O)/C=C/CN(C)C
IC50 [1]: 1.2 nM

C#Cc1cccc(Nc2ncnc3cc(OC4CCN(C)CC4)c(NC(=O)/C=C/CN(C)C)cc23)c1
IC50 [1]: 8.1 nM

COCCOc1cc2ncnc(Nc3ccc(F)c(Cl)c3)c2cc1NC(=O)/C=C/CN1CC[S+]([O-])CC1
IC50 [1]: 357 nM

C#Cc1cccc(Nc2ncnc3cc(OC)c(NC(=O)/C=C/CN(C)C4CC4)cc23)c1
GI50 (NCI-H1975 [2]): 70.5 nM | IC50 [1]: 3.3 nM

C#Cc1cccc(Nc2ncnc3cc(O[C@H]4CCOC4)c(NC(=O)/C=C/CN(C)C)cc23)c1
IC50 [1]: 1.2 nM

CN(C)C/C=C/C(=O)Nc1cc2c(Nc3ccc(F)c(C#N)c3)ncnc2cc1O[C@H]1CCOC1
IC50 [1]: 147 nM

CN(C)C/C=C/C(=O)Nc1cc2c(Nc3ccc(OCc4ccccn4)cc3)ncnc2cc1O[C@H]1CCOC1
IC50 [1]: 9 nM

CN(C)C/C=C/C(=O)Nc1cc2c(Nc3ccc(OCc4cccc(F)c4)c(Cl)c3)ncnc2cc1O[C@H]1CCOC1
IC50 [1]: 510 nM

O=C1CCN(C/C=C/C(=O)Nc2cc3c(Nc4ccc(F)c(Cl)c4)ncnc3cc2O[C@H]2CCOC2)CC1
IC50 [1]: 520 nM

COc1cc2ncnc(Nc3ccc(F)c(Cl)c3)c2cc1NC(=O)/C=C/CN(C)C1CC1
GI50 (NCI-H1975 [2]): 32.2 nM | IC50 [1]: 26.9 nM

COc1cc2ncnc(Nc3ccc(F)c(Cl)c3)c2cc1NC(=O)/C=C/CN1CCCCC1 [DACOMITINIB ANHYDROUS]
GI50 (NCI-H1975 [2]): 123 nM

CN(C)C/C=C/C(=O)Nc1cc2c(Nc3ccc(F)c(Cl)c3)ncnc2cc1O[C@H]1CCOC1
TGI (NCI-H1975 [3]): Active | TGI (A-431): Active | TGI (HCC827): Active

COc1cc2ncnc(Nc3ccc(F)c(Cl)c3)c2cc1NC(=O)/C=C/CN1CC[S+]([O-])CC1
IC50 [1]: > 1000 nM

COCCOc1cc2ncnc(Nc3ccc(F)c(Cl)c3)c2cc1NC(=O)/C=C/CN1CCCCC1
GI50 (NCI-H1975 [2]): 92.3 nM | IC50 [1]: 2.1 nM

C=CC(=O)Nc1cc2c(Nc3ccc(Br)cc3F)ncnc2cc1O[C@H]1CCOC1
IC50 [1]: 121 nM

O=C(/C=C/CNC1CC1)Nc1cc2c(Nc3ccc(F)c(Cl)c3)ncnc2cc1OC(F)F
GI50 (NCI-H1975 [2]): 34.6 nM | IC50 [1]: 9.6 nM

COCCOc1cc2ncnc(Nc3ccc(Cl)c(C(F)(F)F)c3)c2cc1NC(=O)/C=C/CN(C)C
IC50 [1]: 574 nM

C#Cc1cccc(Nc2ncnc3cc(OCC)c(NC(=O)/C=C/CN4CCCCC4)cc23)c1
GI50 (NCI-H1975 [2]): 30.4 nM | IC50 [1]: 6.1 nM

CCOc1cc2ncnc(Nc3ccc(F)c(Cl)c3)c2cc1NC(=O)/C=C/CN(C)C1CC1
GI50 (NCI-H1975 [2]): 160 nM | IC50 [1]: 5.5 nM

C#Cc1cccc(Nc2ncnc3cc(OCCOC)c(NC(=O)C=C)cc23)c1
IC50 [1]: 1.8 nM

C=CC(=O)Nc1cc2c(Nc3ccc(OCc4cccc(F)c4)c(Cl)c3)ncnc2cc1O[C@H]1CCOC1
IC50 [1]: 560 nM

CC(C)NC/C=C/C(=O)Nc1cc2c(Nc3ccc(F)c(Cl)c3)ncnc2cc1O[C@H]1CCOC1
bioavailability [4]: < 5% | half-life [5]: 9.9 h | GI50 (NCI-H1975 [2]): 22.4 nM | AUC(0-t) at 24 h [6]: 166 ng·h/mL | clearance [7]: 90 mL/min/kg | MRT [8]: 8.8 h | TGI (NCI-H1975 [9]): inactive | AUC(0-inf) [10]: 197 ng·h/mL | IC50 [1]: 7 nM | Vd [11]: 6.5 L/kg

COc1cc2ncnc(Nc3ccc(F)c(Cl)c3)c2cc1NC(=O)/C=C/CNC1CC(F)(F)C1
GI50 (NCI-H1975 [2]): 98.7 nM | IC50 [1]: 141 nM

O=C(/C=C/CN1CCCCC1)Nc1cc2c(Nc3ccc(F)c(Cl)c3)ncnc2cc1O[C@H]1CCOC1
GI50 (NCI-H1975 [2]): 168 nM | IC50 [1]: 5.3 nM

C=CC(=O)Nc1cc2c(Nc3ccc(OCc4cccc(F)c4)cc3)ncnc2cc1O[C@H]1CCOC1
IC50 [1]: 72.2 nM

O=C(/C=C/CNC1CC1)Nc1cc2c(Nc3ccc(F)c(Cl)c3)ncnc2cc1OCC(F)(F)F
GI50 (NCI-H1975 [2]): 20.3 nM

C=CC(=O)Nc1cc2c(Nc3ccc(OCc4cccc(F)c4)c(Cl)c3)ncnc2cc1OCCOC
IC50 [1]: 102 nM

C=CC(=O)Nc1cc2c(Nc3ccc(F)c(C#N)c3)ncnc2cc1OCCOC
IC50 [1]: 196 nM

COCCOc1cc2ncnc(Nc3ccc(Br)cc3F)c2cc1NC(=O)/C=C/CN(C)C
IC50 [1]: 3 nM

C#Cc1cccc(Nc2ncnc3cc(O[C@H]4CCOC4)c(NC(=O)/C=C/CNC(C)C)cc23)c1
bioavailability [4]: < 5% | half-life [5]: 1.5 h | GI50 (NCI-H1975 [2]): 19.8 nM | AUC(0-t) at 24 h [6]: 92.6 ng·h/mL | clearance [7]: 170 mL/min/kg | MRT [8]: 2.6 h | TGI (NCI-H1975 [9]): inactive | AUC(0-inf) [10]: 105 ng·h/mL | IC50 [1]: 6.4 nM | Vd [11]: 7.4 L/kg

CN(C)C/C=C/C(=O)Nc1cc2c(Nc3ccc(OCc4ccccn4)c(Cl)c3)ncnc2cc1O[C@H]1CCOC1
IC50 [1]: 8.1 nM

C#Cc1cccc(Nc2ncnc3cc(OC)c(NC(=O)/C=C/CN4CCCCC4)cc23)c1
GI50 (NCI-H1975 [2]): 48.9 nM | IC50 [1]: 2.7 nM

C#Cc1cccc(Nc2ncnc3cc(O[C@H]4CCOC4)c(NC(=O)C=C)cc23)c1
IC50 [1]: 32.2 nM

CCOc1cc2ncnc(Nc3ccc(F)c(Cl)c3)c2cc1NC(=O)/C=C/CN(C1CC1)C1CC1
IC50 [1]: > 1000 nM

COCCOc1cc2ncnc(Nc3ccc(NC(=O)/C=C/CN(C)C)c(C(F)(F)F)c3)c2cc1NC(=O)/C=C/CN(C)C
IC50 [1]: 102 nM

C#Cc1cccc(Nc2ncnc3cc(O[C@H]4CCOC4)c(NC(=O)/C=C/CN4CCCCC4)cc23)c1
GI50 (NCI-H1975 [2]): 40.1 nM | IC50 [1]: 5.3 nM

COCCOc1cc2ncnc(Nc3ccc(OCc4ccccn4)cc3)c2cc1NC(=O)/C=C/CN(C)C
IC50 [1]: 10 nM

CN(C)C/C=C/C(=O)Nc1cc2c(Nc3ccc(F)c(Cl)c3)ncnc2cc1O[C@H]1CCOC1 [AFATINIB]
bioavailability [4]: 62.3% | half-life [5]: 9.6 h | GI50 (NCI-H1975 [2]): 107 nM | AUC(0-t) at 24 h [6]: 277 ng·h/mL | clearance [7]: 54.2 mL/min/kg | MRT [8]: 10.6 h | AUC(0-inf) [10]: 324 ng·h/mL | Vd [11]: 10.8 L/kg

COCCOc1cc2ncnc(Nc3ccc(OCc4ccccn4)c(Cl)c3)c2cc1NC(=O)/C=C/CN(C)C
IC50 [1]: 5.4 nM

Source: ChEMBL document CHEMBL3621102, “Structure-activity study of quinazoline derivatives leading to the discovery of potent EGFR-T790M inhibitors” (Eur J Med Chem, 2015)
